Source: PubChem BioAssay (Johns Hopkins Ion Channel Center)
Shown are actives, neighbours in structure and some others; about 3.5% of the full set was active somewhere.
MrgX1 antagonist: antagonists of human MrgX1 receptor, primary screen, HEK293 cells, Fluo-4 calcium flux; Mas-related G-protein coupled receptor member X1 (Homo sapiens), Q96LB2; BAM8-22 antagonism; stronger effect = lower value; B-score at 10 µM; hit rate 1.3% among 310,000; AID 588676, 2011;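 active = calcium-response B-score plate-corrected more than 3 library SD below zero, starting fluorescence within 5 deviations, no agonist response on first addition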;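 also: peak minus trough fluorescence over baseline after final BAM8-22 challenge near maximal dose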
Target sequence (Q96LB2 whole entry, looked up): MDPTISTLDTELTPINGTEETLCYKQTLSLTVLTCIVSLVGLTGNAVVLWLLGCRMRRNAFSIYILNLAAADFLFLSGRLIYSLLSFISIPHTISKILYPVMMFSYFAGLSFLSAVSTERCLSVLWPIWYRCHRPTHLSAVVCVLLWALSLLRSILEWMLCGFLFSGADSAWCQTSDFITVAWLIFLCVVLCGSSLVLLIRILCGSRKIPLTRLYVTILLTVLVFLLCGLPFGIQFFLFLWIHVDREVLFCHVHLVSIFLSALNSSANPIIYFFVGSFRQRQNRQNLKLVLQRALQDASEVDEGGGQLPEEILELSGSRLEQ
MrgX1 agonist: agonists of human MrgX1 receptor, primary screen, HEK293 cells, Fluo-4 calcium flux; AID 588627, 2011; Fluo-4 calcium fluorescence, agonist mode; stronger effect = higher value; B-score at 10 µM; hit rate 0.44% among 310,000;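 active = calcium response B-score plate-corrected fluorescence ratio at least 3 library SD, with starting fluorescence B-score inside 5 SD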
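Material – MrgX1-expressing HEK293 cells · Input – 15,000 cells seeded per well · Dosing – compound as first of three additions · Times – overnight seeding, then 1 h dark dye loading · Measured by – kinetic Fluo-4 NW fluorescence of intracellular calcium · Read-out – B-scored fluorescence response ratio · Benchmarks – positive and negative control wells on each plate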
RGS4 act: RGS4 potentiators or activators, primary screen, cell-based, HEK293 M3R inducible RGS4, calcium flux. carbachol calcium flux Fluo4; stronger effect = lower value. B-score at 10 µM. hit rate 0.92% among 310,000;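 active = B-score of the integrated calcium signal more than 4 SD below the library mean, with starting fluorescence not abnormally high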;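 also: negative B-score means reduced calcium response which marks RGS4 activation or potentiation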
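Reagent: ECmax carbachol challenge; Test system: M3R-expressing HEK293 line, RGS4 induced by doxycycline; Schedule: overnight RGS4 induction, 30 min dye load 37 °C, 20 min compound RT; Detection: calcium dye Fluo4 fluorescence; Read-out: Agonist-evoked peak-minus-minimum fluorescence over baseline, integrated ratio, B score.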
MrgX1 PAM: positive allosteric modulators of MrgX1, primary screen, HEK293 cells, Fluo-4 calcium flux; Mas-related G-protein coupled receptor member X1 (Homo sapiens), Q96LB2; FDSS; stronger effect = higher value; B-score at 10 µM; hit rate 0.63% among 310,000; AID 588675, 2011;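 active = plate-corrected calcium response at least 3 library SD above typical, normal starting fluorescence, not activating the receptor alone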;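 also: compound read alongside a low EC10 to EC30 dose of BAM8-22 agonist; peak minus trough fluorescence over baseline measured at the second addition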
RGS4 block: RGS4 inhibitors, primary screen, cell-based, HEK293 M3R inducible RGS4, calcium flux. Regulator of G-protein signaling 4 (Homo sapiens), P49798. Fluo-4 calcium flux; stronger effect = higher value; triggered by carbachol at its EC20. B-score at 10 µM. hit rate 0.45% among 310,000. AID 463165, 2010;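 active = B-score, a plate-corrected calcium signal, over three deviations above library mean, with baseline fluorescence within five deviations of library mean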;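 also: RGS4 expression induced by doxycycline in cells with stable M3 receptor; B-score is computed from the integrated fluorescence ratio over baseline after carbachol; higher B-score means a larger calcium signal and so more RGS4 inhibition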
Target sequence (P49798 whole entry, looked up): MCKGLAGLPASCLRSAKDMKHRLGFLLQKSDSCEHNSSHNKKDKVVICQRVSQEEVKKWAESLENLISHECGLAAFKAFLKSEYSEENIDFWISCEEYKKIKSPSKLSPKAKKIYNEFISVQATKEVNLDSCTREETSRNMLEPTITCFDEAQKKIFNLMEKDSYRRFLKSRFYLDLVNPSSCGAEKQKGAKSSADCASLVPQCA
MrgX1 ant reconf: MrgX1 receptor antagonists, duplicate retest, confirmation, HEK293 cells, Fluo-4 calcium flux; shares compounds with MrgX1 antagonist; BAM8-22 calcium flux; stronger effect = lower value; hit rate 19% among 2,300; remaining BAM8-22 calcium response % of control (stronger effect = lower value), % at 10 µM;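 active = remaining agonist calcium response no higher than 100% minus 3 SD of agonist-only control wells, with starting fluorescence near control levels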;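 also: agonist BAM8-22 given at a near maximal EC90 to ECmax level; peak minus minimum fluorescence divided by baseline after agonist addition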
HEK293 Ca flux: nonspecific calcium signal in parental HEK293, confirmation, counter-screen for MrgX1 antagonist project, parental HEK293 cells, Fluo-4 calcium flux; fluorescence ratio F(max-min)/F0 at 10 µM; shares compounds with MrgX1 antagonist; Fluo-4 calcium fluorescence, FDSS; hit rate 2% among 4,000; AID 624111, 2012;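 active = duplicate-averaged calcium fluorescence ratio at least three times the standard deviation of buffer wells, a nonspecific response in parental cells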
HEK293 Ca counter: calcium response in parental HEK293 cells, primary screen, counter-screen for MrgX1 allosteric activator project, cell-based, Fluo-4 calcium flux, duplicate; hit rate 0.4% among 4,000; AID 624114, 2012; Fluo-4 fluorescence ratio; stronger effect = higher value; fluorescence ratio F(max-min)/F0 at 10 µM; shares compounds with MrgX1 antagonist;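 active = calcium fluorescence ratio, averaged over duplicates, at least 3 SD of the buffer-well ratio, meaning a nonspecific response in receptor-free cells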;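 also: untransfected parental HEK293 lacking MrgX1 used as counterscreen for MrgX1 allosteric activators; fluorescence change taken during the second addition on a kinetic imager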
HEK293 Ca cntr2: calcium response in parental HEK293 cells, primary screen, counter-screen for MrgX1 agonist project, cell-based, Fluo-4 calcium flux, duplicate, agonist mode. AID 624115, 2012. Fluo-4 calcium fluorescence (FDSS); stronger effect = higher value. hit rate 8.7% among 4,000. fluorescence ratio F(max-min)/F0 at 10 µM. shares compounds with MrgX1 antagonist;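 active = calcium fluorescence ratio at least three times the spread of buffer wells, meaning a non-specific response in parental cells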
Numbers without * were called inactive; i = inactive; · = no result given.

SMILES	MrgX1 antagonist	MrgX1 agonist	RGS4 act	MrgX1 PAM	RGS4 block	MrgX1 ant reconf	HEK293 Ca flux	HEK293 Ca counter	HEK293 Ca cntr2
CC(C(=O)O)N(C(=O)c1ccccc1)c1ccc(F)cc1 (stereo not drawn)	-5.5*	i	i	i	i	81%*	i	i	i
COC(=O)c1cccc(Nc2ncnc3sccc23)c1	-4.5*	i	i	i	i	i	i	i	i
N#CC1=C(N)OC2=C(C(=O)CCC2)C1c1ccccc1 (stereo not drawn)	i	i	i	i	i	·	·	·	·
Cc1ccc(CCNC(=O)CSCc2ccc(F)cc2)cc1	i	i	i	i	i	·	·	·	·
O=C(Nc1nc(-c2ccccc2)cs1)c1ccc2c(=O)n3c(nc2c1)CCCCC3	-12*	i	i	i	i	9.6%*	i	i	i
CCN(CC)C(=O)CSc1nc(OC)cc(=O)[nH]1	-9.5*	i	i	i	i	i	i	i	53*
O=C(CN(C1CCCCC1)S(=O)(=O)c1ccccc1)N1CCCC1	i	i	i	i	i	·	·	·	·
CCCCCCCCN1[C@@H](CC(=O)OC)c2cc(F)ccc2S1(=O)=O	i	i	i	i	i	·	·	·	·
Cc1ccc(C)c(N2CCN(S(=O)(=O)c3ccc4c(c3)C(C)(C)C(=O)N4C)CC2)c1	i	i	i	i	i	·	·	·	·
COC(=O)C1CSC(C(=O)OC)N1C(=O)CN1CCN(c2ccccc2)CC1 (stereo not drawn)	-8.1*	i	i	i	i	77%*	i	i	i
COc1ccc(Cl)cc1S(=O)(=O)N1CCC(C(=O)NC2CC2)CC1	i	i	i	i	i	·	·	·	·
C=CCn1c(C)nnc1SCC(=O)Nc1oc(C)c2c(C)n[nH]c(=O)c12	-5.3*	i	i	i	i	i	i	i	i
CCCc1c(C)nn(-c2ncccc2[N+](=O)[O-])c1C	i	i	i	i	i	·	·	·	·
Nc1ncnc2c1c(-c1ccc(Oc3ccccc3)cc1)cn2C1CCCC1	i	i	·	i	·	·	·	·	·
O=C(CCc1ccccc1)Nc1cc(C(F)(F)F)ccc1Cl	-4.5*	i	i	i	i	i	i	i	i
COC(=O)C1=NNC2C(=O)N(c3ccc(C)cc3)C(=O)C12 (stereo not drawn)	i	i	i	i	i	·	·	·	·
COc1ccc(-c2nc3c(c4nnc(SC(C)C(=O)Nc5ccccc5)n24)COC(C)(C)C3)cc1 (stereo not drawn)	-6.5*	i	i	i	i	i	i	i	i
Cc1ccccc1-n1c2nc(=O)n(C)c(=O)c-2cc2ccccc21	i	i	i	i	i	·	·	·	·
Cc1cccc(NC(=O)c2ccc(CN3CCN(Cc4ccccc4)CC3)cc2)c1	-7.9*	i	i	i	i	i	i	i	i
Cc1ccc(Cn2nc(C)c(NC(=O)c3nn(C)cc3Cl)c2C)cc1	-10*	i	i	i	i	i	i	i	i
Cc1cc(C)cc(C(=O)NCC(=O)OCC(=O)N(C)c2ccccc2)c1	-5.1*	i	i	i	i	i	i	i	i
Cc1ccccc1CN1CCN(S(=O)(=O)c2cccc3nsnc23)CC1	-11*	i	i	i	i	i	i	i	i
CCOc1cc2c(cc1OC)C(NC(=O)c1ccco1)CC2=O (stereo not drawn)	i	i	i	i	i	·	·	·	·
CCN1c2ccc(S(=O)(=O)N3CCOCC3)cc2N(Cc2ccc(OC)cc2)C1C (stereo not drawn)	-4.7*	i	i	i	i	i	i	i	i
COCCCNC(=O)CC1Oc2ccccc2NC1=O (stereo not drawn)	i	i	i	i	i	·	·	·	·
SMILES	MrgX1 antagonist	MrgX1 agonist	RGS4 act	MrgX1 PAM	RGS4 block	MrgX1 ant reconf	HEK293 Ca flux	HEK293 Ca counter	HEK293 Ca cntr2
CC1CN(CCCCOc2ccc(F)cc2)CC(C)O1 (stereo not drawn)	i	i	i	i	i	·	·	·	·
CC1CCCCC1NC(=O)c1cccc(S(=O)(=O)N2CCN(Cc3ccccc3)CC2)c1 (stereo not drawn)	-6.1*	i	i	i	i	i	i	i	i
CCOC(=O)C1(Cc2cccc(Cl)c2)CCCN(C(=O)CN2C(=O)CSC2=O)C1 (stereo not drawn)	i	i	i	i	i	·	·	·	·
Cc1ccc2c(CNCc3ccccc3)cc(=O)oc2c1	i	i	i	i	i	·	·	·	·
CN(Cc1ccccc1)C(=O)c1cc2ccccc2o1	i	i	i	i	i	·	·	·	·
COc1ccc(S(=O)(=O)Nc2nc3ccccc3nc2Nc2ccc3c(c2)OCO3)cc1	-5.1*	i	i	i	i	i	i	i	i
COc1ccc(C)cc1N(CC(=O)Nc1ccc(S(=O)(=O)N2CCOCC2)cc1)S(C)(=O)=O	-5.2*	i	i	i	i	i	i	i	i
C=CCn1c(O)c(CN2CCOCC2)c(C)c(C#N)c1=O	-6.4*	i	i	i	i	i	i	i	i
Cc1cc(NC(=O)CSc2nc3c(c(-c4cccnc4)c2C#N)CCC3)no1	-5.3*	i	i	i	i	i	i	i	i
